Measurements from ChEMBL document CHEMBL1158803, “Xanthone and sesquiterpene derivatives from the fruits of Garcinia scortechinii” (2005).
Values after ≈ are worked out from the molar mass of the structure shown.

System: Staphylococcus aureus
Experiment: Antibacterial activity against methicillin-resistant Staphylococcus aureus after 18 hrs by agar microdilution method
Type: functional
Method in brief: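 Agar microdilution; compounds in DMSO, serial 2-fold dilutions mixed 1:100 into melted Mueller-Hinton agar, final 128 to 0.03 µg/mL. Clinical MRSA isolate (Songklanakarin Hospital) inoculum spotted on agar wells, incubated 35 °C for 18 h. MIC taken as lowest concentration inhibiting visible growth. Vancomycin positive control; DMSO-agar growth control.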

Row | SMILES | MIC
1 | CO[C@]12C=C3C(=O)c4c(O)c(CC=C(C)C)c5c(c4O[C@]34[C@H](C1)[C@](C)(CO)O[C@]4(CC=C(C)C)C2=O)C(C)(C)[C@@H](C)O5 | > 221 µM
2 | CN[C@H](CC(C)C)C(=O)N[C@H]1C(=O)N[C@@H](CC(N)=O)C(=O)N[C@H]2C(=O)N[C@H]3C(=O)N[C@H](C(=O)N[C@H](C(=O)O)c4cc(O)cc(O)c4-c4cc3ccc4O)[C@H](O)c3ccc(c(Cl)c3)Oc3cc2cc(c3O[C@@H]2O[C@H](CO)[C@@H](O)[C@H](O)[C@H]2O[C@H]2C[C@](C)(N)[C@H](O)[C@H](C)O2)Oc2ccc(cc2Cl)[C@H]1O [VANCOMYCIN] | 1.38 µM (≈ 2 µg/mL)
3 | COC1Cc2c(oc3c(CC=C(C)C)c4c(c(O)c3c2=O)C(C)(C)C(C)O4)C2=C1[C@@](C/C=C(\C)C(=O)O)(C(=O)O)OC2(C)C (stereo partly specified) [SCORTECHINONE X] | > 210 µM
4 | COc1cc2c(=O)c3c(O)c(CC=C(C)C)c4c(c3oc2c2c1[C@@](C/C=C(\C)C(=O)O)(C(=O)O)OC2(C)C)C(C)(C)[C@@H](C)O4 [SCORTECHINONE V] | 106 µM (≈ 64.3 µg/mL)
5 | C=C(C)C(O)Cc1c(O)c2c(c3c1O[C@H](C)C3(C)C)O[C@@]13[C@@H]4C[C@@](OC)(C(=O)[C@@]1(C/C=C(/C)C(=O)O)OC4(C)C)[C@@H](OC)[C@@H]3C2=O (stereo partly specified) [SCORTECHINONE S] | 100 µM (≈ 64.1 µg/mL)
6 | CO[C@H]1[C@@H]2C(=O)c3c(O)c(CC=C(C)C)c4c(c3O[C@]23[C@@H]2C[C@@]1(OC)C(=O)[C@@]3(C/C=C(/C)C(=O)O)OC2(C)C)C(C)(C)[C@@H](C)O4 [SCORTECHINONE I] | 12.8 µM (≈ 8 µg/mL)
7 | CC(C)=CCc1c2c(c3oc4c(C(C)(C)O)cc(O)cc4c(=O)c3c1O)C(C)(C)[C@@H](C)O2 [SCORTECHINONE U] | > 292 µM
8 | C=C(C)C(O)Cc1c(O)c2c(c3c1O[C@H](C)C3(C)C)O[C@@]13C(=C[C@@]4(OC)C[C@@H]1C(C)(C)O[C@]3(C/C=C(/C)C(=O)O)C4=O)C2=O (stereo partly specified) [SCORTECHINONE R] | > 210 µM
9 | COc1cc2c(=O)c3c(O)c4c(c(CC=C(C)C)c3oc2c2c1[C@@](C/C=C(\C)C(=O)O)(C(=O)O)OC2(C)C)OC(C)C4(C)C (stereo partly specified) [SCORTECHINONE W] | 52.8 µM (≈ 32 µg/mL)
10 | CO[C@H]1[C@@H]2C(=O)c3c(O)c(CC=C(C)C)c4c(c3O[C@]23[C@@H]2C[C@@]1(OC)C(=O)[C@@]3(C/C=C(\C)C=O)OC2(C)C)C(C)(C)[C@@H](C)O4 [SCORTECHINONE T] | > 105 µM
11 | CO[C@]12C=C3C(=O)c4c(O)c(CC=C(C)C)c5c(c4O[C@]34[C@H](C1)C(C)(C)O[C@]4(C/C=C(/C)C(=O)O)C2=O)C(C)(C)[C@H](C)O5 [SCORTECHINONE B] | 3.38 µM (≈ 2 µg/mL)
